{"data": "Measured values of several laboratories", "organism": "Staphylococcus aureus", "note": "Lines come from different studies, so protocols differ."}
{"SMILES": "Cc1nn(-c2nc3ccc(Cl)cc3s2)c2c1C(=O)c1ccccc1-2", "test": "microbial growth, well diffusion", "test system": "NCIM5021", "conditions": "250 µg/mL", "measurement": "inhibition zone", "value": "10 mm"}
{"SMILES": "O=C(Cc1ccc(Cl)c(C(F)(F)F)c1)Nc1ccc2c(c1)OC(F)(F)O2", "test": "microbial growth", "test system": "NCTC8325", "conditions": "24 h", "measurement": "MIC", "value": "> 100 µM"}
{"SMILES": "CC(C)Cc1nn(-c2nc3ccc(Cl)cc3s2)c2c1C(=O)c1ccccc1-2", "test": "microbial growth, well diffusion", "test system": "NCIM5021", "conditions": "250 µg/mL", "measurement": "inhibition zone", "value": "10 mm"}
{"SMILES": "CC(=O)Oc1cccc2c1[nH]c1c(C3=C[C@@]4(O)CC/C=C\\CCCCN5CC[C@@H]3[C@]3(C[C@@H]6/C=C\\CCCCN6[C@H]34)C5)nccc12", "test": "microbial growth", "test system": "MRSA", "conditions": "drug-resistant strain", "measurement": "IC50", "value": "0.45 µg/mL"}
{"SMILES": "Cc1cc(Nc2cc(CN3CCOCC3)c3nc(C)c(Cc4ccc(Cl)cc4F)n3n2)n[nH]1", "test": "microbial growth", "test system": "NCTC8325", "measurement": "MIC", "value": "30 µM"}
{"SMILES": "O=C1NC(=S)S/C1=C\\c1ccc(-c2ccc(N(c3ccccc3)c3ccccc3)cc2)cc1", "test": "microbial killing, broth dilution", "test system": "ATCC25923", "measurement": "MBC", "value": "1000 µg/mL"}
{"SMILES": "O=C(Sc1cccccc1=O)c1cccc(C(F)(F)F)c1", "test": "microbial growth, broth dilution", "test system": "ATCC29213", "measurement": "MIC80", "value": "> 100 µM"}
{"SMILES": "O=C1NC(=S)N/C1=C\\c1ccc(-c2ccc(N(c3ccccc3)c3ccccc3)cc2)cc1", "test": "microbial killing, broth dilution", "test system": "ATCC25923", "measurement": "MBC", "value": "> 1000 µg/mL"}
{"SMILES": "C=CCCCCCCCCCCCC(O)CC(O)CO (centres unmarked)", "test": "microbial growth, broth dilution", "test system": "ATCC29213", "measurement": "IC50", "value": "> 200 µg/mL"}
{"SMILES": "CC(C)c1nn(-c2nc3ccc(Br)cc3s2)c2c1C(=O)c1ccccc1-2", "test": "microbial growth, well diffusion", "test system": "NCIM5021", "conditions": "1000 µg/mL", "measurement": "inhibition zone", "value": "12 mm"}
{"SMILES": "C[C@@H]1CCN(C(=O)CC#N)C[C@@H]1N(C)c1ncnc2[nH]ccc12", "test": "microbial growth", "test system": "NCTC8325", "measurement": "MIC", "value": "> 30 µM"}
{"SMILES": "C#CCCCCCCCCCCCC(O)CC(O)CO (centres unmarked)", "test": "microbial growth, broth dilution", "test system": "ATCC29213", "measurement": "IC50", "value": "3.26 µg/mL"}
{"SMILES": "CC(=O)c1c(C)c2cnc(Nc3ccc(N4CCNCC4)cn3)nc2n(C2CCCC2)c1=O", "test": "microbial growth", "test system": "NCTC8325", "measurement": "MIC", "value": "> 30 µM"}
{"SMILES": "O=C(O)CN1C(=O)/C(=C/c2ccc(-c3ccc(N(c4ccccc4)c4ccccc4)cc3)cc2)SC1=S", "test": "microbial killing, broth dilution", "test system": "ATCC43300", "measurement": "MBC", "value": "7.8 µg/mL"}
{"SMILES": "C=CC(=O)Nc1cccc(Sc2nc(Nc3ccc(N4CCN(C)CC4)cc3)ncc2Cl)c1", "test": "microbial growth", "test system": "NCTC8325", "measurement": "MIC", "value": "> 30 µM"}
{"SMILES": "CC(C)c1nn(-c2nc3ccc(Cl)cc3s2)c2c1C(=O)c1ccccc1-2", "test": "microbial growth, well diffusion", "test system": "NCIM5021", "conditions": "1000 µg/mL", "measurement": "inhibition zone", "value": "12 mm"}
{"SMILES": "COc1ccc(-c2cc3c(C)nc(N)nc3n([C@H]3CC[C@H](OCCO)CC3)c2=O)cn1", "test": "microbial growth", "test system": "NCTC8325", "measurement": "MIC", "value": "> 30 µM"}
{"SMILES": "COc1ccc2nc(-n3nc(C)c4c3-c3ccccc3C4=O)sc2c1", "test": "microbial growth, well diffusion", "test system": "NCIM5021", "conditions": "1000 µg/mL", "measurement": "inhibition zone", "value": "13 mm"}
{"SMILES": "O=C1NC(=S)N/C1=C\\c1ccc(-c2ccc(N(c3ccccc3)c3ccccc3)cc2)c2ccccc12", "test": "microbial killing, broth dilution", "test system": "ATCC43300", "measurement": "MBC", "value": "> 1000 µg/mL"}
{"SMILES": "O=C(Sc1cccccc1=O)c1ccc(C(F)(F)F)cc1", "test": "microbial growth, broth dilution", "test system": "ATCC29213", "measurement": "MIC80", "value": "> 100 µM"}
{"SMILES": "CC(=O)NC[C@H]1CN(c2ccc(N3CCOCC3)c(F)c2)C(=O)O1", "test": "microbial killing, broth dilution", "test system": "NRS107", "measurement": "MBC", "value": "16 µM"}
{"SMILES": "Cc1cc(C)c(NC(=O)Nc2ccc3c(c2)OC(F)(F)O3)c(C)c1", "test": "microbial growth", "test system": "NCTC8325", "measurement": "MIC", "value": "> 100 µM"}
{"SMILES": "O=C1NC(=S)S/C1=C\\c1ccc(-c2ccc(N(c3ccccc3)c3ccccc3)cc2)c2ccccc12", "test": "microbial killing, broth dilution", "test system": "ATCC25923", "measurement": "MBC", "value": "> 1000 µg/mL"}
{"SMILES": "Clc1ccc(-c2nc3ccccc3[nH]2)cc1Cl", "test": "microbial growth, broth dilution", "test system": "ATCC29213 MSSA", "measurement": "MIC", "value": "32 µg/mL"}
{"SMILES": "CN1CCC(CNc2ccc3ncc(-c4cccc(OC(F)(F)F)c4)n3n2)CC1", "test": "microbial growth", "test system": "NCTC8325", "measurement": "MIC", "value": "> 30 µM"}
{"SMILES": "O=C1NC(=S)S/C1=C\\c1c2ccccc2c(-c2ccc(N(c3ccccc3)c3ccccc3)cc2)c2ccccc12", "test": "microbial killing, broth dilution", "test system": "ATCC43300", "measurement": "MBC", "value": "> 1000 µg/mL"}
{"SMILES": "Cc1ccc2nc(-n3nc(CC(C)C)c4c3-c3ccccc3C4=O)sc2c1", "test": "microbial growth, well diffusion", "test system": "NCIM5021", "conditions": "125 µg/mL", "measurement": "inhibition zone", "value": "11 mm"}
{"SMILES": "CN[C@H](CC(C)C)C(=O)N[C@H]1C(=O)N[C@@H](CC(N)=O)C(=O)N[C@H]2C(=O)N[C@H]3C(=O)N[C@H](C(=O)N[C@H](C(=O)O)c4cc(O)cc(O)c4-c4cc3ccc4O)[C@H](O)c3ccc(c(Cl)c3)Oc3cc2cc(c3O[C@@H]2O[C@H](CO)[C@@H](O)[C@H](O)[C@H]2O[C@H]2C[C@](C)(N)[C@H](O)[C@H](C)O2)Oc2ccc(cc2Cl)[C@H]1O", "test": "microbial growth, disc diffusion", "test system": "ATCC29213", "conditions": "62.5 µg/disc, 24 h", "measurement": "inhibition zone", "value": "18 mm"}
{"SMILES": "O=C(Sc1cccccc1=O)c1ccccc1C(F)(F)F", "test": "microbial growth, broth dilution", "test system": "ATCC29213", "measurement": "MIC80", "value": "100 µM"}
{"SMILES": "Cc1nn(-c2nc3ccccc3s2)c2c1C(=O)c1ccccc1-2", "test": "microbial growth, well diffusion", "test system": "NCIM5021", "conditions": "125 µg/mL", "measurement": "inhibition zone", "value": "9 mm"}
{"SMILES": "CC1(c2ccccc2O)Nn2c(nc(-c3ccc(Cl)cc3)c(C#N)c2=O)N1C(Cc1c[nH]c2ccccc12)C(=O)O (centres unmarked)", "test": "microbial growth", "test system": "ATCC25923", "conditions": "15 µg/mL, 24 h", "measurement": "inhibition zone", "value": "35 mm"}
{"SMILES": "O=C(O)CN1C(=O)/C(=C/c2c3ccccc3c(-c3ccc(N(c4ccccc4)c4ccccc4)cc3)c3ccccc23)NC1=S", "test": "microbial killing, broth dilution", "test system": "ATCC43300", "measurement": "MBC", "value": "> 1000 µg/mL"}
{"SMILES": "Cc1nn(-c2nc3ccc(Br)cc3s2)c2c1C(=O)c1ccccc1-2", "test": "microbial growth, well diffusion", "test system": "NCIM5021", "conditions": "125 µg/mL", "measurement": "inhibition zone", "value": "10 mm"}
{"SMILES": "O=C(O)CN1C(=O)/C(=C/c2ccc(-c3ccc(N(c4ccccc4)c4ccccc4)cc3)c3ccccc23)SC1=S", "test": "microbial killing, broth dilution", "test system": "ATCC25923", "measurement": "MBC", "value": "> 1000 µg/mL"}
{"SMILES": "COc1c(N2C[C@@H]3CCCN[C@@H]3C2)c(F)cc2c(=O)c(C(=O)O)cn(C3CC3)c12", "test": "microbial growth", "test system": "ATCC700699", "measurement": "MIC90", "value": "0.24 µg/mL"}
